For one experiment, the target named is SERT (Rattus norvegicus, UniProt P31652). Nature of the experiment: [3H]5-HT release at SERT in rat brain synaptosomes. Type of experiment: biochemical. Put shortly:
(§1)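 Rat synaptosomes in 1 μM reserpine (brain minus caudate/cerebellum for SERT and NET; caudate for DAT), preloaded 1 h in Krebs-phosphate with 5 nM [3H]5-HT (SERT) or 9 nM [3H]MPP+ (NET, DAT). Blockers of competing transporters were included. Test compound was run as 8-point curves from 10 to 10,000 nM, in triplicate on three occasions. Filtration and scintillation counting; EC50 from non-linear regression.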

Another experiment has as its target DAT (Rattus norvegicus, UniProt P23977). The experiment can be described thus: [3H]MPP+ release at DAT in rat caudate synaptosomes. It is filed as biochemical.
A further experiment concerns the target NET (Rattus norvegicus, UniProt Q63380). The experiment can be described thus: [3H]MPP+ release at NET in rat brain synaptosomes. It is filed as biochemical.
The test system of the next experiment is SERT, DAT, and NET. It is filed as biochemical, rat. To be noted: SERT versus DAT and NET. Put shortly: as §1
The conditions of experiment [1]: cited from earlier work; for MDMA-like effects in humans: human.
[2] abbreviates: S(+) versus R(−) isomer of EDMA.

Structures can show the parent of a compound that is named as a salt. Where two headings read alike, the source gives them in different places.

Chain of SERT (P31652 whole entry): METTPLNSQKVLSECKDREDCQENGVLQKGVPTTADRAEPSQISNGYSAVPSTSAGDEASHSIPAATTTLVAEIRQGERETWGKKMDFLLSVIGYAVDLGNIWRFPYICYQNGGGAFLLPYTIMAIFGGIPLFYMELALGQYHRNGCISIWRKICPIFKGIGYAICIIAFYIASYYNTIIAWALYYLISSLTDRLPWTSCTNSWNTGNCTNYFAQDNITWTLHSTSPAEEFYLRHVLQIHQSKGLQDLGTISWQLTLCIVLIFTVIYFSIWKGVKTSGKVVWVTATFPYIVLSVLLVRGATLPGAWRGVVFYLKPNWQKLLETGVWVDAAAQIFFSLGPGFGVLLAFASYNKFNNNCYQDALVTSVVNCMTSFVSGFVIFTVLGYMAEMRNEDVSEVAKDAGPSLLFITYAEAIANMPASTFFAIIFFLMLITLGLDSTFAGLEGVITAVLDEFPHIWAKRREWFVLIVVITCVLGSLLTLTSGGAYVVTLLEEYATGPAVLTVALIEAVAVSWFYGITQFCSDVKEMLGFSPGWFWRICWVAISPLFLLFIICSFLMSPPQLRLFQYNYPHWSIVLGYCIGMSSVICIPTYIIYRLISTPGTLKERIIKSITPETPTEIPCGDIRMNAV
Chain of NET (Q63380 1-617): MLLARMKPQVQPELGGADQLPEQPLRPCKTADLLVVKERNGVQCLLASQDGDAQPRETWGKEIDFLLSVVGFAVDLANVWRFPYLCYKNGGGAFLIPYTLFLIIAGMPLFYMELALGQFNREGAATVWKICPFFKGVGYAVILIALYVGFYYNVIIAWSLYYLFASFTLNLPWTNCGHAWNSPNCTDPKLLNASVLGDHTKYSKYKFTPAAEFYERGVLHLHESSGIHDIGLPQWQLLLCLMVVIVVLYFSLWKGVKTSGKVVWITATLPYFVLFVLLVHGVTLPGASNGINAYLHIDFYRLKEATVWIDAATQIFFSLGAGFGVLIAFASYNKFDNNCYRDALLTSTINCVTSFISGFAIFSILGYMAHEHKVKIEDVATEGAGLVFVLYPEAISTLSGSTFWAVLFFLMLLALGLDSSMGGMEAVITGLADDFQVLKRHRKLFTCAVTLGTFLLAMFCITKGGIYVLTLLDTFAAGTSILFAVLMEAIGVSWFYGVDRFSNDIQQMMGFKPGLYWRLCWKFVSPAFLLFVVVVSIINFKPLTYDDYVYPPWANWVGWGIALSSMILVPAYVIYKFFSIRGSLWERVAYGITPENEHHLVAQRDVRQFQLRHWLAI
Chain of DAT (P23977 whole entry): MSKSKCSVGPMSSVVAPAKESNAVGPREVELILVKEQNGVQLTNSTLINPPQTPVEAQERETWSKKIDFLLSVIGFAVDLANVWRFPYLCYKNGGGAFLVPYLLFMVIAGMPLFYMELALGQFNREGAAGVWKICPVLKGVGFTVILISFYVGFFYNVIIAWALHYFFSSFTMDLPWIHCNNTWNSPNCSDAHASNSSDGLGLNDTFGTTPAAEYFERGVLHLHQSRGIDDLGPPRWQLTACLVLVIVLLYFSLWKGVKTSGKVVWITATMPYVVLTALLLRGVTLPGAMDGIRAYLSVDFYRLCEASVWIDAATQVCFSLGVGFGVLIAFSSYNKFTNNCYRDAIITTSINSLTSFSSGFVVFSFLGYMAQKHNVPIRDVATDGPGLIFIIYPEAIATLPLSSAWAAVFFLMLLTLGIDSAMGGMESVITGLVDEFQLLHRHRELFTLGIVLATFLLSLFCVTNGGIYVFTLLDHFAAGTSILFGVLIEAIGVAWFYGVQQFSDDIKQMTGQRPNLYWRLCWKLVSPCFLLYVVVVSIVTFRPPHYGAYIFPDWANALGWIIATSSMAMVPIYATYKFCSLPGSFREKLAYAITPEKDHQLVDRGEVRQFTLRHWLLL

Turning to `CNC(C)Cc1ccc2c(c1)OCCO2` (racemic) [(±)EDMA (3), (±)-1-(3,4-Ethylenedioxyphenyl)-N-methyl-2-aminopropane hydrochloride], on SERT (SERT versus DAT), the “release potency at SERT relative to potency at DAT” value is recorded as “approximately six times”. In addition, the “release potency at SERT relative to potency at NET” value on SERT (SERT versus NET) is given as “three times”. The “potency as releaser at SERT relative to (±)MDMA (1)” value at SERT (compared with (±)MDMA (1)) is listed as “approximately half the potency”. For the same molecule, the “fold less potent than (±)MDMA (1) as releaser at DAT” value at DAT (compared with (±)MDMA (1)) is recorded as 8 fold. Besides, the “fold less potent than (±)MDMA (1) as releaser at NET” value on NET (compared with (±)MDMA (1)) is listed as 4.5 fold. Moreover, the “transporter selectivity as releaser” value in the experiment with SERT, DAT, and NET is “slightly more selective for SERT over DAT and NET”. Moreover, the entries for the “MDMA-like effects in humans” value in experiment [1] (200 mg) and in experiment [1] (250 mg) were “fails to produce similar effects” and “threshold”, respectively.

As to `CNC(C)Cc1ccc2c(c1)OCO2` (racemic) [(±)MDMA (1), N-methyl-(3,4-methylenedioxyphenyl)-2-aminopropane, reference compound], the “transporter selectivity as releaser” value in the experiment on SERT, DAT, and NET is given as “nearly equipotent”. Moreover, the “behaviorally active total human dose” value in experiment [1] (p.o.) is 80 to 150 mg.

For `CN[C@H](C)Cc1ccc2c(c1)OCCO2` [R(−)EDMA [(R)3], R(−)1-(3,4-Ethylenedioxyphenyl)-N-methyl-2-aminopropane hydrochloride], the “transporter selectivity as releaser” value with SERT, DAT, and NET is reported as “more SERT-selective”.

With `CN[C@@H](C)Cc1ccc2c(c1)OCCO2` [S(+)EDMA [(S)3], S(+)1-(3,4-Ethylenedioxyphenyl)-N-methyl-2-aminopropane hydrochloride], the “fold more potent than R(−) enantiomer at SERT” value on SERT (setting [2]) is listed as “about 6 fold”. The “fold more potent than R(−) enantiomer at DAT” value at DAT (setting [2]) came to 50 fold. The “fold more potent than R(−) enantiomer at NET” value on NET (setting [2]) was determined as 8 fold.

The record behind these values is paper PMC4562428 (Bioorganic & medicinal chemistry, 2015).
